ChEMBL document CHEMBL4138308, “Simultaneous Targeting of RGD-Integrins and Dual Murine Double Minute Proteins in Glioblastoma Multiforme” (J Med Chem, 2018)
Activity calls are given as the source filed them. No cut-off for these calls is given here.

Tests used:
Integrin alpha-5/beta-1 = Integrin alpha-5/beta-1 (Homo sapiens, UniProt P05556+P08648); assay: Inhibition of fibronectin binding to soluble alpha5beta1 integrin (unknown origin) after 1 hr by ELISA; type: protein-complex assay
Integrin alpha-V/beta-3 = Integrin alpha-V/beta-3 (Homo sapiens, UniProt P05106+P06756); assay: Inhibition of vitronectin binding to human alphaVbeta3 integrin after 1 hr by ELISA; type: protein-complex assay
How it was run: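 Plates coated overnight at 4 °C with vitronectin 1.0 μg/mL in carbonate buffer pH 9.6, blocked 1 h with TSB (Ca2+, Mg2+, Mn2+, 1% BSA). Soluble human αvβ3 (final 1.0 μg/mL) with inhibitor (final 0.128–400 nM) 1 h at room temperature; detection by anti-CD51/61 then peroxidase secondary, absorbance 405 nm. Duplicates; IC50 from curve inflection point; internal standard per plate.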

[1] = target: T1, E3 ubiquitin-protein ligase Mdm2 (Homo sapiens, UniProt Q00987); assay: Displacement of p53 from MDM2 in human U87MG cells incubated for 10 mins by sandwich ELISA method; type: cell-based
Target sequence in this assay (Q00987 whole entry): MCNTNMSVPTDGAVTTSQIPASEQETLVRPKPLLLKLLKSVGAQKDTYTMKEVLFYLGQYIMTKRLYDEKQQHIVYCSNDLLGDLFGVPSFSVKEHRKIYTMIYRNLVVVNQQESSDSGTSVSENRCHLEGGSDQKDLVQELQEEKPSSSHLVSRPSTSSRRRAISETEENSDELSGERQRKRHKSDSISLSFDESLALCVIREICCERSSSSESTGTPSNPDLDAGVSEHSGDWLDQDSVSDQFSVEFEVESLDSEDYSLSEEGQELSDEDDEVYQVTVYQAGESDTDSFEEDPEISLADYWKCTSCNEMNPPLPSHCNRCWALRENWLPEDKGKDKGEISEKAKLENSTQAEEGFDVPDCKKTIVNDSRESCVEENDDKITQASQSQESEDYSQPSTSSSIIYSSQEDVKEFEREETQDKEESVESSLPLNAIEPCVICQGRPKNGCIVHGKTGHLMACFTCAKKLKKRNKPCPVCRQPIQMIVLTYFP

U-87 MG [2] = assay: Antiproliferative activity against human U87MG cells at 100 nM after 72 hrs in presence of MDM2 inhibitor nutlin-3 and MDM4 inhibitor SJ-1722550 by MTS assay; type: functional, cell-based; settings: U-87MG ATCC
How it was run: (§1)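 Cells seeded ~5000 cells/cm2, after 24 h medium replaced with compound in DMSO (DMSO 1% v/v in controls), alone or in combination at 100 nM each, or concentration series (U87MG 1–100 nM). 72 h exposure; proliferation read by MTS, expressed as % of DMSO control (mean ± SEM, N = 3); IC50 from sigmoid dose–response fit.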

[3] = target: T2, Protein Mdm4 (Homo sapiens) (UniProt O15151); assay: Displacement of p53 from MDM4 in human SHSY-5Y cells at 100 uM incubated for 10 mins by sandwich ELISA method relative to control; type: cell-based
T2 sequence (whole entry): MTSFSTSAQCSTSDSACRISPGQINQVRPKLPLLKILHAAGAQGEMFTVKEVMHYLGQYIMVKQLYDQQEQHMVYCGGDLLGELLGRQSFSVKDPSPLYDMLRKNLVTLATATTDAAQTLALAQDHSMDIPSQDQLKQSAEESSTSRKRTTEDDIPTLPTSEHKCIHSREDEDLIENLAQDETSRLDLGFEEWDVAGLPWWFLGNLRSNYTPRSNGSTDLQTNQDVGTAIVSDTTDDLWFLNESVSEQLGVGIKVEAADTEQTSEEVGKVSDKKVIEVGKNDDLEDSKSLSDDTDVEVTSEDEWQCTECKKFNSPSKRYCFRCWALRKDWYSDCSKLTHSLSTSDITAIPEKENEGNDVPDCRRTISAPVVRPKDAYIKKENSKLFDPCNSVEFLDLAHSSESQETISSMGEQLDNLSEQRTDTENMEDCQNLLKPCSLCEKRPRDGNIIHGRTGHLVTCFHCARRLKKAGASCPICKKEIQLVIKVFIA
How it was run: (§2)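 Native complexes in cell lysates (U87MG for p53/MDM2; SHSY-5Y for p53/MDM4). Compound incubated with lysate 10 min at room temperature, then 90 min in wells precoated with anti-MDM2 or anti-MDM4; blocked with 1% BSA, anti-p53 (1:250) 90 min, HRP secondary 60 min, TMB read at 450 nm. Blanks lacked anti-p53. Mean of three determinations.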

U-87 MG [4] = assay: Antiproliferative activity against human U87MG cells at 100 nM after 72 hrs in presence of MDM2 inhibitor nutlin-3 by MTS assay; type: functional, cell-based; settings: U-87MG ATCC; how it was run: as §1
[5] = target: T1, E3 ubiquitin-protein ligase Mdm2; assay: Displacement of p53 from MDM2 in human U87MG cells at 100 uM incubated for 10 mins by sandwich ELISA method relative to control; type: cell-based; how it was run: as §2
Target sequence in this assay (Q00987 whole entry, looked up): as the sequence (Q00987 whole entry) above

U-87 MG [6] = assay: Anti-invasive activity in human U87MG cells at 10 uM after 24 hrs in presence of MDM2 inhibitor nutlin-3 and MDM4 inhibitor SJ-1722550 by transwell assay; type: functional, cell-based; settings: U-87MG ATCC
How it was run: (§3)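 U87MG cells suspended in serum-free medium (60,000 cells), treated at 10 μM (each agent at 10 μM when combined), placed in upper chamber of Matrigel-coated (0.32 mg/mL) transwell; lower chamber RPMI with 10% FBS. Invasion 24 h at 37 °C; cells on lower membrane surface fixed with p-formaldehyde, crystal violet stained, counted in five random fields per filter. Mean ± SEM vs DMSO control.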

U-87 MG [7] = assay: Antiproliferative activity against human U87MG cells at 100 nM after 72 hrs by MTS assay; type: functional, cell-based; settings: U-87MG ATCC; how it was run: as §1
U-87 MG [8] = assay: Anti-invasive activity in human U87MG cells at 10 uM after 24 hrs by transwell assay; type: functional; settings: U-87MG ATCC; how it was run: as §3
Protein Mdm4 = target: T3, Protein Mdm4 (Homo sapiens, UniProt O15151); assay: Displacement of p53 from MDM4 in human SHSY-5Y cells incubated for 10 mins by sandwich ELISA method; type: cell-based
T3 sequence (O15151 whole entry): T2 sequence (whole entry)

Integrin alpha-5/beta-1, sequence (P05556 21-798 limits assumed): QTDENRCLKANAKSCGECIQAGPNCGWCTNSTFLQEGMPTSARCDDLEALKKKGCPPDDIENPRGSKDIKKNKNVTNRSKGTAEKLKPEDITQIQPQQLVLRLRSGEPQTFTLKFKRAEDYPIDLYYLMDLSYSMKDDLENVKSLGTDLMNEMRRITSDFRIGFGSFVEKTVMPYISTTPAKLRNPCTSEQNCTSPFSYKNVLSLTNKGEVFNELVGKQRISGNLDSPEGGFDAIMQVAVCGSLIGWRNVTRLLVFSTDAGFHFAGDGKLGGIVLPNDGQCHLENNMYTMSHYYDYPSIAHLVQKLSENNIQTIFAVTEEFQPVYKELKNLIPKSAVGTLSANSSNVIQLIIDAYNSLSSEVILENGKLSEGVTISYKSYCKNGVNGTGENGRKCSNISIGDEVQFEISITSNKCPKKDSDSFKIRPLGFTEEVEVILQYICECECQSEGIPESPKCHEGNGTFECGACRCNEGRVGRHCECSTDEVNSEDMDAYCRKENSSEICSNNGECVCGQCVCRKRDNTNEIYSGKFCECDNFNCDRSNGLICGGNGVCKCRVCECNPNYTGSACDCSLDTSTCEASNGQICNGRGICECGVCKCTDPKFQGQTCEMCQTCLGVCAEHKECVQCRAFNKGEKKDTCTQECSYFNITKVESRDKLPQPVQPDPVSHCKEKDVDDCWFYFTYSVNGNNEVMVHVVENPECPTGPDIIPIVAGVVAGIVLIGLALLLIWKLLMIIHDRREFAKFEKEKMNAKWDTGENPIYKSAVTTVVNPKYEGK
Integrin alpha-5/beta-1, sequence (P08648 42-894 limits assumed): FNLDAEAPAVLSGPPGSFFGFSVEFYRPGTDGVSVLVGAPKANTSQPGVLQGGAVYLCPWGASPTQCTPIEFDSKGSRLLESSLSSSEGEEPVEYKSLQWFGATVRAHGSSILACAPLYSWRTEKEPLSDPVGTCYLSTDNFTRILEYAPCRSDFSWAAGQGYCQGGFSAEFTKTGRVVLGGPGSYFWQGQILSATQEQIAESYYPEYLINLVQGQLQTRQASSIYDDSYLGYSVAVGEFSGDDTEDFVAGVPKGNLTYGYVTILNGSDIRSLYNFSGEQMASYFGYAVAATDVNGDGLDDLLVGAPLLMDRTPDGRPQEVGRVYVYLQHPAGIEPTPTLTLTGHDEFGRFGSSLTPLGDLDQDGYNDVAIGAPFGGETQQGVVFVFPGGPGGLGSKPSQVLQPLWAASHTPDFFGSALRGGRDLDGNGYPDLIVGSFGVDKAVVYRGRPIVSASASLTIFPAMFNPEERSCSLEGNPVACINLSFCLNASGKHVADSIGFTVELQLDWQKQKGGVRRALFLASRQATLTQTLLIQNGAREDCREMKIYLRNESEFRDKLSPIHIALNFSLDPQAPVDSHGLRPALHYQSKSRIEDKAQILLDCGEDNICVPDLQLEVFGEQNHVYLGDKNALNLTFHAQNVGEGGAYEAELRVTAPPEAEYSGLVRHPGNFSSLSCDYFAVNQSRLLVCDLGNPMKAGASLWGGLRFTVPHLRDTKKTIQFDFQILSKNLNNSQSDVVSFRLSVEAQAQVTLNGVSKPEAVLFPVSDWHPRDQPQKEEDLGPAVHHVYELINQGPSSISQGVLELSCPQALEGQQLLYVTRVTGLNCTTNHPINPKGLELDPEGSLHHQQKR
Integrin alpha-5/beta-1, sequence (P08648 895-1049 limits assumed): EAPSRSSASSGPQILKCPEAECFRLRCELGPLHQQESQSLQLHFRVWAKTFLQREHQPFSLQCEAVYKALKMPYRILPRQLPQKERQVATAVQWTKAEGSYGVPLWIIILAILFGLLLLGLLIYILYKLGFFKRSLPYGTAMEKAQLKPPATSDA
Integrin alpha-V/beta-3, sequence (P05106 27-788 limits assumed): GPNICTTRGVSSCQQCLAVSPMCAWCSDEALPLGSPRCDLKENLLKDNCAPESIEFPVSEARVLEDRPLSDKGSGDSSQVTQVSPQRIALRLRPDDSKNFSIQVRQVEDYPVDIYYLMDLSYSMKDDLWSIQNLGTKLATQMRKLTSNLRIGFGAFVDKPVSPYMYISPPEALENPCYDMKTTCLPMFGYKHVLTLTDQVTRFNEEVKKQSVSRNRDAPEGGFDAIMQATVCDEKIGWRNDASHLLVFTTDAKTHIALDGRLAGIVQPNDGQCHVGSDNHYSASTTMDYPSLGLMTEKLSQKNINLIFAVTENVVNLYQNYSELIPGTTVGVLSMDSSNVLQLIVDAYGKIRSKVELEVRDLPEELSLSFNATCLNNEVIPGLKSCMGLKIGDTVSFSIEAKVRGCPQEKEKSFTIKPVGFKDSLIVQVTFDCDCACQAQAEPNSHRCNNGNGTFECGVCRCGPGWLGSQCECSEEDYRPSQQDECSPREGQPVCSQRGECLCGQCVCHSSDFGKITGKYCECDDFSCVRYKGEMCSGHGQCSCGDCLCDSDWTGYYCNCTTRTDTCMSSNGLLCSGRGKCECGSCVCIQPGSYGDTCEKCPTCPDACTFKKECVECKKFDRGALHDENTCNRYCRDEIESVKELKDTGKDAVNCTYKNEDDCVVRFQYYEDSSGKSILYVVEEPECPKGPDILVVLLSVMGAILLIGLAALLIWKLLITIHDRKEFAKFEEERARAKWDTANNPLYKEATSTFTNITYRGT
Integrin alpha-V/beta-3, sequence (P06756 31-889 limits assumed): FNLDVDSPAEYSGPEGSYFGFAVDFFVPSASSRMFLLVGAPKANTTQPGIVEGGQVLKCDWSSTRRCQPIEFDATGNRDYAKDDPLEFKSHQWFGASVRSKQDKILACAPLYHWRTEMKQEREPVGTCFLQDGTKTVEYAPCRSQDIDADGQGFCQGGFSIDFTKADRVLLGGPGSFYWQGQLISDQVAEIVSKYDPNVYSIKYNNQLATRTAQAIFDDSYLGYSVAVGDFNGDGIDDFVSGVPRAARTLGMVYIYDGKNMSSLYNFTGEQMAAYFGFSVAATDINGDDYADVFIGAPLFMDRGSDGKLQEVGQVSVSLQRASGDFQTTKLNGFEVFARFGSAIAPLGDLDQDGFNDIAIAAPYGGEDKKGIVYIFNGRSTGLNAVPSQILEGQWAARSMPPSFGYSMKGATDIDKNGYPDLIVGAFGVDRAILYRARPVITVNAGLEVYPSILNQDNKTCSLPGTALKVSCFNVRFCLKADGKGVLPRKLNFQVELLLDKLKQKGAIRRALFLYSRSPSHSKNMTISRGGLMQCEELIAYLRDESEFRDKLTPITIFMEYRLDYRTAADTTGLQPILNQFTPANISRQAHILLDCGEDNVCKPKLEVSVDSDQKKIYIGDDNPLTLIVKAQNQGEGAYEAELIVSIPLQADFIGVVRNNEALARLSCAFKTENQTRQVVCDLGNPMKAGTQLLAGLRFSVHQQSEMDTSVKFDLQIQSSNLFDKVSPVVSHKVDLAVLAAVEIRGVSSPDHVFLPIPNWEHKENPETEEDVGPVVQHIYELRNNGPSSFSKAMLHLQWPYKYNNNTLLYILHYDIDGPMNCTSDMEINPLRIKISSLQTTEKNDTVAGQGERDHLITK
Integrin alpha-V/beta-3, sequence (P06756 891-1048 limits assumed): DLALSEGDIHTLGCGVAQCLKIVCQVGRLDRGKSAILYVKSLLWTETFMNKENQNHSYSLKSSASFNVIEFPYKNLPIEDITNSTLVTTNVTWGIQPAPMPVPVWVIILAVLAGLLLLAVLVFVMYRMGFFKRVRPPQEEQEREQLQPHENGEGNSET

| IC50 (Integrin alpha-5/beta-1) | IC50 (Integrin alpha-V/beta-3) | IC50 [1] | SMILES | also measured |
| --- | --- | --- | --- | --- |
| 28 nM | 2.8 nM |  | N=C(N)Nc1cccc(C(=O)NCC(=O)N[C@@H](CC(=O)O)C(=O)NCCc2ccccc2)c1 |  |
| 22 nM | 0.91 nM | > 1000 nM | N=C(N)Nc1cccc(C(=O)NCC(=O)N[C@@H](CC(=O)O)C(=O)NCC(c2ccccc2)c2ccccc2)c1 |  |
| 45 nM | 1.6 nM |  | C[C@@H](NC(=O)[C@H](CC(=O)O)NC(=O)CNC(=O)c1cccc(NC(=N)N)c1)c1ccccc1 |  |
|  |  |  | CC(C)[C@H]1C(=O)N[C@@H](CCCNC(=N)N)C(=O)NCC(=O)N[C@@H](CC(=O)O)C(=O)N[C@H](Cc2ccccc2)C(=O)N1C | Activity (U-87 MG [2]): Active; inhibition [3]: 2.6%; Activity (U-87 MG [4]): Active; inhibition [5]: 14.1%; Activity (U-87 MG [6]): Active; Activity (U-87 MG [7]): inactive; Activity (U-87 MG [8]): Active |
| 22 nM | 4.5 nM |  | N=C(N)Nc1cccc(C(=O)NCC(=O)N[C@@H](CC(=O)O)C(=O)Nc2cccc3ccccc23)c1 |  |
| 31 nM | 0.79 nM | > 1000 nM | N=C(N)Nc1cccc(C(=O)NCC(=O)N[C@@H](CC(=O)O)C(=O)NCc2ccccc2)c1 |  |
| 76 nM | 2.2 nM |  | N=C(N)Nc1cccc(C(=O)NCC(=O)N[C@@H](CC(=O)O)C(=O)NCCc2ccc3ccccc3c2)c1 |  |
| 13 nM | 0.21 nM | > 1000 nM | N=C(N)Nc1cccc(C(=O)NCC(=O)N[C@@H](CC(=O)O)C(=O)Nc2ccccc2)c1 | IC50 (Protein Mdm4): > 1000 nM |
| 41 nM | 1.7 nM |  | N=C(N)Nc1cccc(C(=O)NCC(=O)N[C@@H](CC(=O)O)C(=O)NCc2ccc(-c3ccccc3)cc2)c1 | IC50 (Protein Mdm4): > 1000 nM |
